Values after ≈ are worked out from the molar mass of the structure shown.

A word on the MIC: it is the least concentration at which growth counts as inhibited. A lower MIC goes with greater potency.

This assay deals with Mycobacterium tuberculosis variant bovis. The assay is described as follows: Antimicrobial activity against Mycobacterium bovis by two-fold serial dilution method. It is filed as functional. The method in brief: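 Classical test-tube successive two-fold dilution in Youmans' modification of Proskauer and Beck liquid medium with 10% bovine serum. Inocula from 14-day-old cultures. Compounds dissolved in ethylene glycol (stock 10 mg/mL), diluted in medium to 0.75–100 µg/mL. Incubated at 37 °C. MIC is the lowest concentration inhibiting growth relative to a compound-free control.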
Regarding `Cc1ccc2[nH]c(CCC3CCCCC3)nc2c1`, the MIC came to 12.5 µg/mL (≈ 51.6 µM).
Molecule `Fc1ccc2[nH]c(CCC3CCCCC3)nc2c1` came in with an MIC of 3.1 µg/mL (≈ 12.6 µM).
The molecule `Clc1ccc2[nH]c(CCC3CCCCC3)nc2c1` had an MIC of 0.75 µg/mL (≈ 2.85 µM).
With `Brc1ccc2[nH]c(CCC3CCCCC3)nc2c1` the figure was 0.75 µg/mL (≈ 2.44 µM); with `O=[N+]([O-])c1ccc2[nH]c(CCC3CCCCC3)nc2c1`, 3.1 µg/mL (≈ 11.3 µM); with `Cc1cc2nc(CCC3CCCCC3)[nH]c2cc1C`, 0.75 µg/mL (≈ 2.93 µM).
The molecule `Clc1cc2nc(CCC3CCCCC3)[nH]c2cc1Cl` came in with an MIC of 1.5 µg/mL (≈ 5.05 µM).
In the case of `Fc1ccc2[nH]c(CCCC3CCCCC3)nc2c1` it was 6.2 µg/mL (≈ 23.8 µM).
In the case of `Clc1cc2nc(CCCC3CCCCC3)[nH]c2cc1Cl` it was 25 µg/mL (≈ 80.3 µM); in that of `Cc1ccc2[nH]c(CCCc3ccccc3)nc2c1`, 25 µg/mL (≈ 99.9 µM); in that of `Cc1cc2nc(CCCc3ccccc3)[nH]c2cc1C`, 6.2 µg/mL (≈ 23.5 µM).
Molecule `Clc1cc2nc(CCCc3ccccc3)[nH]c2cc1Cl` had an MIC of 3.1 µg/mL (≈ 10.2 µM). Against the preceding molecule, the MIC is about 2-fold lower.
For `Cc1ccc2[nH]c(-c3cc(-c4ccccc4)ccn3)nc2c1`, the MIC is 25 µg/mL (≈ 87.6 µM).

(Values after ChEMBL document CHEMBL3352568, “Synthesis and evaluation of in vitro antimycobacterial activity of novel 1H-benzo[d]imidazole derivatives and analogues” (Eur J Med Chem, 2015).)
